Molecules are shown by their SMILES.

The first test relates to UDP-glucuronosyltransferase (UGT). The format is in vitro ADME, human. To be noted: 100 μM, HLM.
As for `COc1cc(O)c2c(c1)O[C@H](c1ccc(O)c3c1[C@@H](CO)[C@H](c1ccc(O)c(OC)c1)O3)[C@@H](O)C2=O` [compound 12, 7-O-Methylisosilychristin], the “inhibition of UGT activity, parent versus methylated analogue, in words” value was “more potent than isosilychristin (11)”.

For a further test, the system named is hepatitis C virus (JFH-1). The format is cell-based. Particulars: Huh7.5.1 cells infected with JFH-1 (MOI 0.05), HCV core protein at 72 h. An outline of the steps:
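Huh7.5.1 cells (150,000 per well) were plated and infected with JFH-1 the next day at 0.05 focus forming units per cell. After 5 h the inoculum was replaced with fresh medium containing test compound at three concentrations chosen from the 72 h ATP-based cytotoxicity data. Lysates were harvested 72 h later, loaded at equal total protein, and probed for HCV core by Western blot.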
For the compound `COc1cc(O)c2c(c1)O[C@H](c1ccc3c(c1)O[C@@H](c1ccc(O)c(OC)c1)[C@H](CO)O3)[C@@H](O)C2=O` [compound 4, 7-O-Methylsilybin B], the “anti-HCV activity upon methylation relative to the corresponding parent compound” value is given as “reduced”.
On to `COc1cc(O)c2c(c1)O[C@H](c1ccc3c(c1)O[C@@H](CO)[C@H](c1ccc(O)c(OC)c1)O3)[C@@H](O)C2=O` [compound 8, 7-O-Methylisosilybin B], for which the “anti-HCV activity upon methylation relative to the corresponding parent compound” value is “slight enhancement”.
Same read-out and setting: the same measure for `COc1cc(O)c2c(c1)O[C@H](c1cc(O)c3c(c1)[C@@H](CO)[C@H](c1ccc(O)c(OC)c1)O3)[C@@H](O)C2=O` [compound 10, 7-O-Methylsilychristin]: “improved anti-HCV activity”; for `COc1cc(O)c2c(c1)O[C@H](c1ccc3c(c1)O[C@H](c1ccc(O)c(OC)c1)[C@@H](CO)O3)[C@@H](O)C2=O` [compound 2, 7-O-Methylsilybin A]: “retained”.
Regarding `COc1cc(O)c2c(c1)O[C@H](c1ccc3c(c1)O[C@H](CO)[C@@H](c1ccc(O)c(OC)c1)O3)[C@@H](O)C2=O` [compound 6, 7-O-Methylisosilybin A], the “anti-HCV activity upon methylation relative to the corresponding parent compound” value is recorded as “reduced”.
Turning to `COc1cc(O)c2c(c1)O[C@H](c1ccc(O)c3c1[C@@H](CO)[C@H](c1ccc(O)c(OC)c1)O3)[C@@H](O)C2=O` [compound 12, 7-O-Methylisosilychristin], the “anti-HCV activity upon methylation relative to the corresponding parent compound” value is given as “improved anti-HCV activity”.

The values above are taken from paper PMC3855444 (Bioorganic & medicinal chemistry, 2013).
